Test [1] has as its target Acetylcholinesterase (Electrophorus electricus) (UniProt O42275). The experiment in a line: (§1) Inhibition of electric eel acetylcholinesterase using acetylthiocholine iodide as substrate preincubated for 10 mins before substrate addition after 15 mins by Ellman's method. A general note: DTNB colorimetry detects thiols as they appear.
In test [2] the target is Cholinesterase (Homo sapiens, UniProt P06276). Description: Inhibition of human BChE using butyrylthiocholine iodide as substrate preincubated for 10 mins before substrate addition after 15 mins by Ellman's method. A digest of the protocol: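 Ellman assay in 50 mM Tris-HCl, 0.1 M NaCl, 0.02 M MgCl2, pH 8.0, with DMSO at 1% final. hBChE (3.4 U/mg) is preincubated with compound for 10 min at 25 °C. Blanks lack enzyme or substrate. IC50 from linear regression.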

The target of test [3] is Intestinal-type alkaline phosphatase (Bos taurus, UniProt P19111). Description: (§2) Inhibition of calf intestinal alkaline phosphatase using p-nitrophenyl phosphate as substrate preincubated for 10 mins before substrate addition after 30 mins.
A short description of test [4]: Anticancer activity against Syrian golden hamster BHK21 cells at 100 uM after 48 hrs by SRB assay. Type of test: functional. The conditions noted are these: Mesocricetus auratus, BHK-21, 48 h; read-out: GI. A digest of the protocol: (§3)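 RPMI-1640 culture with 10% heat-inactivated FBS, 2 mM glutamine, 1 mM pyruvate and penicillin/streptomycin at 37 °C, 5% CO2. Cells per 96-well well: H157 10⁴, BHK-21 5×10⁴. After 24 h, monolayers were exposed to 100, 10, 1 or 0.1 µM compound for 48 h, with vincristine as standard. Cells were fixed in cold 50% TCA (4 °C, 1 h) and stained with 0.4% SRB in 1% acetic acid (30 min). Dye was dissolved in 10 mM Tris and read at A490 minus A630. Read-out was percent inhibition.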
(In general: Sulforhodamine B stains cellular protein and so reports cell mass.)

Test [5] can be described thus: Anticancer activity against Syrian golden hamster BHK21 cells at 10 uM after 48 hrs by SRB assay. Type of test: functional. As to conditions: Mesocricetus auratus, BHK-21, 48 h; read-out: GI. A digest of the protocol: as §3
Test [6] in a line: Anticancer activity against Syrian golden hamster BHK21 cells at 1 uM after 48 hrs by SRB assay. Format: functional. As to conditions: Mesocricetus auratus, BHK-21, 48 h; read-out: GI. A digest of the protocol:
as §3

The nature of test [7]: Anticancer activity against Syrian golden hamster BHK21 cells at 0.1 uM after 48 hrs by SRB assay. Type of test: functional. The conditions noted are these: Mesocricetus auratus, BHK-21, 48 h; read-out: GI. A digest of the protocol:
as §3

Test [8] deals with NCI-H157. Description: Anticancer activity against human NCI-H157 cells at 100 uM after 48 hrs by SRB assay. Format: functional. As to conditions: NCI-H157, 48 h, read-out: GI. A digest of the protocol:
as §3

Test [9] has as its system NCI-H157. Description: Anticancer activity against human NCI-H157 cells at 10 uM after 48 hrs by SRB assay. Format: functional. As to conditions: NCI-H157, 48 h, read-out: GI. A digest of the protocol: as §3
Test [10] relates to NCI-H157. Description: Anticancer activity against human NCI-H157 cells at 1 uM after 48 hrs by SRB assay. As to conditions: NCI-H157, 48 h, read-out: GI. Type of test: functional. A digest of the protocol: as §3
The subject of test [11] is NCI-H157. Description: Anticancer activity against human NCI-H157 cells at 0.1 uM after 48 hrs by SRB assay. Format: functional. The conditions noted are these: NCI-H157, 48 h, read-out: GI. A digest of the protocol:
as §3

The test system of test [12] is Leishmania major. The experiment in a line: Antileishmanial activity against promastigote form of Leishmania major at 100 uM after 72 hrs by MTT assay. Format: functional. A digest of the protocol:
(§4)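 Log-phase promastigotes grown at 25 °C in phenol-red-free D-MEM/F-12 with 10% heat-inactivated FBS, washed in PBS, seeded at 2.5×10⁶/mL (100 µL/well). Compounds in triplicate wells, 72 h at 25 °C; amphotericin B standard. MTT (5 mg/mL stock) 3 h, stopped with 50% isopropanol/10% SDS, OD570 minus 690. Percent inhibition vs control; mean ± SEM of three independent experiments.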
For orientation: Tetrazolium dyes change colour on reduction, which living cells bring about.

The test system of test [13] is Leishmania major. The experiment in a line: Antileishmanial activity against promastigote form of Leishmania major at 10 uM after 72 hrs by MTT assay. Format: functional. A digest of the protocol: as §4
For test [14], the system named is Leishmania major. Description: Antileishmanial activity against promastigote form of Leishmania major at 1 uM after 72 hrs by MTT assay. Type of test: functional. A digest of the protocol: as §4
Test [15] concerns Leishmania major. Description: Antileishmanial activity against promastigote form of Leishmania major at 0.1 uM after 72 hrs by MTT assay. Type of test: functional. A digest of the protocol:
as §4

The target in test [16] is Intestinal-type alkaline phosphatase (Bos taurus) (UniProt P19111). Described as §2. Also on record: concentration or dose not given beside the values.
Test [17] has as its target Acetylcholinesterase (Electrophorus electricus, UniProt O42275). The description is as §1.

The record followed here is ChEMBL document CHEMBL3232838, “Synthesis, crystal structure and biological evaluation of some novel 1,2,4-triazolo[3,4-b]-1,3,4-thiadiazoles and 1,2,4-triazolo[3,4-b]-1,3,4-thiadiazines” (Eur J Med Chem, 2014).

SMILES strings stand for the structures.

By inhibition is commonly meant the share of the control response that was lost under treatment. As a reminder, the IC50 is the point on the concentration scale where inhibition reaches its midpoint.

Cholinesterase, sequence (P06276 whole entry): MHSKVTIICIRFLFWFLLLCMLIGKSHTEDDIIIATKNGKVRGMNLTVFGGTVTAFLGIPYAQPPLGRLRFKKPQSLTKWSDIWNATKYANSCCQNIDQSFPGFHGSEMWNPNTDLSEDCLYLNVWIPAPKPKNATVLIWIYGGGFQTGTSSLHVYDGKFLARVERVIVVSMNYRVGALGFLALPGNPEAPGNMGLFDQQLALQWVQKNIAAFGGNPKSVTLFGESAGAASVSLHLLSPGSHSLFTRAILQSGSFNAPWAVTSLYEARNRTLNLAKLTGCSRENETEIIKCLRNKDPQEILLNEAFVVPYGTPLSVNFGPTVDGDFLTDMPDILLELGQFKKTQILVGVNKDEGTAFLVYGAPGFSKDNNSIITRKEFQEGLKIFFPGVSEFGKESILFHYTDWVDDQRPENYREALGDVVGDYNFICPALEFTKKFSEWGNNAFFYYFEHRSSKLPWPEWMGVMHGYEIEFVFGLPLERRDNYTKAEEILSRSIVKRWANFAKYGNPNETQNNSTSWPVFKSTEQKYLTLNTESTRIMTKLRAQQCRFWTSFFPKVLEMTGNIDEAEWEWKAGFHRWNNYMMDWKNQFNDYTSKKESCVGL
Acetylcholinesterase, sequence (O42275 whole entry): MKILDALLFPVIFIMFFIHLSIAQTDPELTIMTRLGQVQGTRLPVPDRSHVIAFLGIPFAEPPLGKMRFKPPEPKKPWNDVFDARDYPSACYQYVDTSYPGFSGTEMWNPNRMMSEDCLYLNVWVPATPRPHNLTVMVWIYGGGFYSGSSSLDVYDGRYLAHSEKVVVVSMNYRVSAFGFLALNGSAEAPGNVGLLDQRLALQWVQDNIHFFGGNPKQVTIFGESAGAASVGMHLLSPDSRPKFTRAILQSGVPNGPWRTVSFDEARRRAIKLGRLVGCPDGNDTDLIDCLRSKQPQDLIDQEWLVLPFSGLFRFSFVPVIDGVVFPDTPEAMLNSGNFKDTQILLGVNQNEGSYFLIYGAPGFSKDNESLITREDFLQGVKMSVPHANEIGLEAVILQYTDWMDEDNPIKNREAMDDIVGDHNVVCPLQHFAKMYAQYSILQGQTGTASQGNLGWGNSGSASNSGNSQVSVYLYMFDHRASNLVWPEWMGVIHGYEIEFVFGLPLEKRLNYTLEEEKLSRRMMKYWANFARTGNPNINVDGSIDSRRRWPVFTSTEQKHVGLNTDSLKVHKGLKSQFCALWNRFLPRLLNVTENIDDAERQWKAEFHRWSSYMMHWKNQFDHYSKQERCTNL
Intestinal-type alkaline phosphatase (Bos taurus), sequence (P19111 20-506 limits assumed): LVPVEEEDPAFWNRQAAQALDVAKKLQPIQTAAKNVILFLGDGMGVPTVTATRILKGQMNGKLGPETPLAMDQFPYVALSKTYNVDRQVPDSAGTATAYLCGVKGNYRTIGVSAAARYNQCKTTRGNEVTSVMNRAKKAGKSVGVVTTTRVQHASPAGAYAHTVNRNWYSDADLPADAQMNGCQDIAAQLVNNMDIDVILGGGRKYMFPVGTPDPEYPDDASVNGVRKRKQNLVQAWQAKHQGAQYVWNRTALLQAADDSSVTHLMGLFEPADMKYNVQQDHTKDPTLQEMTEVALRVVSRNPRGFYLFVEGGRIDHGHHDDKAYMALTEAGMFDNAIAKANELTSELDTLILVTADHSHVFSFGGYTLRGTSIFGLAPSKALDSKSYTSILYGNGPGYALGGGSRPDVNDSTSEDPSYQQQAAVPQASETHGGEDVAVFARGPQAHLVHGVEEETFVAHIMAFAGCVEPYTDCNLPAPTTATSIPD
Acetylcholinesterase (Electrophorus electricus), sequence (O42275 24-633 limits assumed): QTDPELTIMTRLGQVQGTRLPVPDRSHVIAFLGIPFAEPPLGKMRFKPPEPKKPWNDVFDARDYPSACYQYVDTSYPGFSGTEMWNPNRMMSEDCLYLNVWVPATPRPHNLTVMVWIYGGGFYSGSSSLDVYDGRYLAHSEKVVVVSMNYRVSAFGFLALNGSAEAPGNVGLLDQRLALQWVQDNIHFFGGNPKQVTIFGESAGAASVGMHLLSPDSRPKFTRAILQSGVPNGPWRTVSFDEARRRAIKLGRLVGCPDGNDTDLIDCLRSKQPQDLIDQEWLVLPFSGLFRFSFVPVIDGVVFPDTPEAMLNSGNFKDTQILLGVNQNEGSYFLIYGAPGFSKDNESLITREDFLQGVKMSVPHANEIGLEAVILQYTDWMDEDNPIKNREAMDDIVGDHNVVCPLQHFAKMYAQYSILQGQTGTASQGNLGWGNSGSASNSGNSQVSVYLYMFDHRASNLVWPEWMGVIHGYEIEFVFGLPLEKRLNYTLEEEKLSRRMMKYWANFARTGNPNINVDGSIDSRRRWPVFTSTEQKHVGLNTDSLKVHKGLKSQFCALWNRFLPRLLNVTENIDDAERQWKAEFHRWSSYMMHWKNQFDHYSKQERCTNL
Intestinal-type alkaline phosphatase, sequence (P19111 whole entry): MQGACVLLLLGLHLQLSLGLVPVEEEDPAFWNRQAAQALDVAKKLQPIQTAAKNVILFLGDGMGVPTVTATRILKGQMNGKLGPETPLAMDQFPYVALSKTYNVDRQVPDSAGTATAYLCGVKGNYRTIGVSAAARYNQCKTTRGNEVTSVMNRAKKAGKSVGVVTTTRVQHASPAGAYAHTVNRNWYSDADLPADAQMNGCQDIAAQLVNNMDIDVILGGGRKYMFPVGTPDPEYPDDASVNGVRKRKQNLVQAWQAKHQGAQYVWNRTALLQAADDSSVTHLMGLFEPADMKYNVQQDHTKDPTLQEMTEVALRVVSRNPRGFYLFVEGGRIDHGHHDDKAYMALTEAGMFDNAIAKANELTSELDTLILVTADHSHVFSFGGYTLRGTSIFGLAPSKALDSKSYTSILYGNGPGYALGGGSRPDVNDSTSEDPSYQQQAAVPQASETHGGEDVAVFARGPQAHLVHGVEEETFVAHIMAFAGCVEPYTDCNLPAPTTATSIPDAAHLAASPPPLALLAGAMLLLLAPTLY

As for `c1cc(-c2nnc3sc(-c4ccoc4)nn23)ccn1`, the inhibition in test [1] was 34.6%. In addition, the values for the IC50 in [2] and in [3] were 36.2 µM and 7.71 µM, respectively. For the same compound, the inhibition of growth at 100 µM came out at 31.2% in test [4] and 64.3% in test [8]. Also, the inhibition of growth at 10 µM in [5] was found to be 28.7%; in [9] it was 61.6%. The inhibition of growth at 1 µM in test [6] is 23.3%; in test [10], 57.7%. Also, the figures for the inhibition of growth at 0.1 µM in test [7] and in [11] were 20.3% and 54.8%, respectively. Besides, in test [12], testing at 100 µM gave an inhibition of 54.6%. In addition, in test [13], the inhibition at 10 µM came out at 51.5%. The compound further had an inhibition at 1 µM in test [14] of 48.5%. The compound also gave an inhibition at 0.1 µM in test [15] of 45.2%.

On to `Fc1cc(Cl)c(-c2nn3c(-c4ccncc4)nnc3s2)cc1F`, for which the results for the inhibition in test [1], in [2] and in test [16] were 47.2%, 18.2% and 31.6%, respectively. Also, the results for the inhibition of growth at 100 µM in test [4] and in test [8] were 58.9% and 49.2%, respectively. In addition, the inhibition of growth at 10 µM in test [5] is 53.9%; in test [9] it was 45.2%. Moreover, the inhibition of growth at 1 µM came out at 49.7% in test [6] and 41.4% in [10]. Moreover, the inhibition of growth at 0.1 µM in test [7] stood at 46.7%; in [11], 36.4%. Also, at 100 µM the inhibition in test [12] was 40.3%. Also, in test [13], the inhibition at 10 µM amounted to 37.9%. The compound also returned an inhibition at 1 µM in test [14] of 35.4%. In test [15], this compound returned an inhibition at 0.1 µM of 31.3%.

`COc1cccc(C2=Nn3c(nnc3-c3ccncc3)SC2)c1` had an IC50 in test [17] of 23.8 µM. The inhibition in [2] turned out to be 28.9%; in test [16] it was 38.5%. Also, the inhibition of growth at 100 µM in [4] was determined as 73.3%; in test [8], 54.4%. Also, the inhibition of growth at 10 µM in test [5] is 69.9%; in test [9], 51.1%. For the same compound, the inhibition of growth at 1 µM turned out to be 66.7% in [6] and 47.5% in [10]. Further, the inhibition of growth at 0.1 µM is 52.4% in [7] and 43.1% in [11]. The compound further returned an inhibition at 100 µM in test [12] of 38.6%. Besides, at 10 µM the inhibition in [13] was 35.2%. In test [14], this compound returned an inhibition at 1 µM of 32.3%. The compound further yielded an inhibition at 0.1 µM in [15] of 29.3%.

In the case of `Cc1occc1-c1nn2c(-c3ccncc3)nnc2s1`, in test [17], the half-maximal inhibitory concentration (IC50) came to 51.2 µM. Further, the inhibition in test [2] is 41.2%; in [16] it was 29.9%. Besides, the inhibition of growth at 100 µM stood at 64.7% in test [4] and 58.4% in test [8]. The inhibition of growth at 10 µM in [5] was 61.6%; in test [9] it was 55.1%. The inhibition of growth at 1 µM in test [6] was 57%; in [10], 51.9%. Moreover, the inhibition of growth at 0.1 µM is 54.6% in test [7] and 47.1% in [11]. In test [12], this compound gave an inhibition at 100 µM of 34.9%. In test [13], this compound registered an inhibition at 10 µM of 30.8%. Further, 1 µM produced 27.3% inhibition in test [14]. In [15], this compound had an inhibition at 0.1 µM of 25.1%.

As for `Oc1ccccc1OCc1nn2c(-c3ccncc3)nnc2s1`, the IC50 was determined as 54 µM in test [17] and 18 µM in [2]. The same compound showed an inhibition in test [16] of 46%. Moreover, the values for the inhibition of growth at 100 µM in [4] and in test [8] were 53.8% and 41.8%, respectively. The inhibition of growth at 10 µM stood at 49.9% in test [5] and 37.3% in test [9]. Besides, the inhibition of growth at 1 µM in test [6] worked out at 46.3%; in test [10], 35.9%. Besides, the inhibition of growth at 0.1 µM in test [7] turned out to be 43.8%; in test [11], 31.8%. In addition, in [12], the inhibition at 100 µM came out at 37.2%. For the same compound, in test [13], the inhibition at 10 µM came to 34.6%. In test [14], this compound yielded an inhibition at 1 µM of 31.2%. This compound also came in with an inhibition at 0.1 µM in test [15] of 27.8%.

Turning to `Cc1ccc(C2=Nn3c(nnc3-c3ccncc3)SC2)cc1`, the figures for the inhibition in [1] and in test [16] were 46.1% and 35.7%, respectively. Besides, in test [2], half-maximal inhibition (IC50) was put at 26.1 µM. Further, the inhibition of growth at 100 µM turned out to be 72.6% in test [4] and 63.8% in test [8]. The inhibition of growth at 10 µM in test [5] stood at 68.7%; in [9] it was 57.3%. Also, the inhibition of growth at 1 µM in test [6] is 62%; in [10] it was 53.2%. Besides, the inhibition of growth at 0.1 µM in test [7] amounted to 53.1%; in test [11] it was 50.3%. In test [12], this compound registered an inhibition at 100 µM of 43.9%. For the same compound, in test [13], the inhibition at 10 µM is 39.8%. The same compound displayed an inhibition at 1 µM in [14] of 37.7%. Also, in test [15], the inhibition at 0.1 µM stood at 34.5%.

Compound `Clc1ccc(C2=Nn3c(nnc3-c3ccncc3)SC2)cc1Cl` came in with an inhibition in test [1] of 46%. The results for the IC50 in test [2] and in [3] were 12.2 µM and 1.32 µM, respectively. The inhibition of growth at 100 µM in test [4] came out at 63.5%; in test [8], 72.1%. Also, the inhibition of growth at 10 µM in [5] was found to be 59.4%; in test [9], 67.4%. The inhibition of growth at 1 µM in test [6] was 56.5%; in test [10] it was 63.5%. The values for the inhibition of growth at 0.1 µM in test [7] and in test [11] were 52.8% and 59.4%, respectively. Further, at 100 µM the inhibition in test [12] was 59.8%. For the same compound, the inhibition at 10 µM in test [13] came to 56.4%. Further, in test [14], 1 µM produced 52.3% inhibition. In addition, in [15], testing at 0.1 µM gave an inhibition of 49.3%.
